According to ChEMBL document CHEMBL4014326, “Discovery of an Orally Bioavailable Benzimidazole Diacylglycerol Acyltransferase 1 (DGAT1) Inhibitor That Suppresses Body Weight Gain in Diet-Induced Obese Dogs and Postprandial Triglycerides in Humans” (J Med Chem, 2017):
pIC50: −log10 of the molar value.

What was measured:
[1] = molecular target: T1, Diacylglycerol O-acyltransferase 1 (Mus musculus, UniProt Q9Z2A7); test: Inhibition of DGTA1 in mouse C2C12 cells assessed as inhibition of triglyceride formation after 2 hrs by LC/MS/MS analysis; format: cell-based
T1 sequence (Q9Z2A7 whole entry): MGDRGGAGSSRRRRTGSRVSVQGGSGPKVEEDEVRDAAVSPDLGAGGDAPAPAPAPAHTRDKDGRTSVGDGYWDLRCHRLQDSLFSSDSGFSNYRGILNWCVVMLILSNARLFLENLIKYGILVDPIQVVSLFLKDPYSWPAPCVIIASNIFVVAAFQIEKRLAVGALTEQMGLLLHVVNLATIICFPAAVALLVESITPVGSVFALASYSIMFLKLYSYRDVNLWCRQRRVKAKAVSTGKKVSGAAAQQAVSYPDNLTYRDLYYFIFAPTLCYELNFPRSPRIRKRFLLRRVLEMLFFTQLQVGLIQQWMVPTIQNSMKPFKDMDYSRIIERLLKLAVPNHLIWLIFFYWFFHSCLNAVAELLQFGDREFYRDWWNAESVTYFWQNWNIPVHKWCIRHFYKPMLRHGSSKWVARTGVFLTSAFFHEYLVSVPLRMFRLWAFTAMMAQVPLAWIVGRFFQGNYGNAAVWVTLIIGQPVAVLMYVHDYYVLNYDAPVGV
How it was run: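 C2C12 cells were seeded in DMEM with 5 mM glucose and 10% FBS for 18 h at 37 °C. Medium was then replaced with DMEM, 5 mM glucose and 250 µM oleate-BSA plus inhibitor (0.5% DMSO final) for 2 h at 37 °C. Cells were extracted with butanol containing tripalmitolein internal standard and triglyceride was read by LC-MS/MS. An 11-point, 3-fold dose response was run in quadruplicate.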

[2] = Permeability across apical to basolateral side in human Caco2 cells; format: ADME, cell-based; conditions: Caco-2, read-out: permeability
How it was run: (§1)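 Caco-2 monolayer permeability was measured in the A-B and B-A directions, and the efflux ratio was taken as B-A/A-B.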

[3] = Permeability across basolateral to apical side in human Caco2 cells; format: ADME, cell-based; conditions: Caco-2, read-out: permeability; how it was run: as §1
[4] = Efflux ratio of permeability across basolateral to apical side over apical to basolateral side in human Caco2 cells; format: ADME, cell-based; conditions: Caco-2; how it was run: as §1
[5] = system: Salmonella typhimurium; test: Genotoxicity in histidine depleted Salmonella typhimurium TA100 assessed as increase in reverting mutations up to 1000 ug in presence of S9 metabolic activation by Ames test; format: toxicity; conditions: salmonella enterica subsp. enterica serovar typhimurium
[6] = system: Salmonella typhimurium; test: Genotoxicity in histidine depleted Salmonella typhimurium TA98 assessed as increase in reverting mutations up to 1000 ug in absence of S9 metabolic activation by Ames test; format: toxicity; conditions: salmonella enterica subsp. enterica serovar typhimurium
[7] = system: Salmonella typhimurium; test: Genotoxicity in histidine depleted Salmonella typhimurium TA100 assessed as increase in reverting mutations up to 1000 ug in absence of S9 metabolic activation by Ames test; format: toxicity; conditions: salmonella enterica subsp. enterica serovar typhimurium
[8] = Clearance in Sprague-Dawley rat at 1 mg/kg, iv by LC/MS/MS analysis; format: ADME, organism-based; conditions: in vivo
How it was run: (§2)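 Male Sprague-Dawley rats, 200-300 g, dosed iv (n = 2) or po (n = 3) as solutions in NMP/PG or PEG400/ETPGS vehicles. Blood was taken from a jugular vein catheter at 0.083 (iv only), 0.25, 0.5, 1, 2, 4, 6 and 8 h into EDTA tubes, and plasma was analysed by LC-MS/MS. Values are means ± SD.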

[9] = Half life in Sprague-Dawley rat at 1 mg/kg, iv by LC/MS/MS analysis; format: ADME, organism-based; conditions: in vivo; how it was run: as §2
[10] = AUC (0 to 8 hrs) in Sprague-Dawley rat at 1mg/kg, iv by LC/MS/MS analysis; format: ADME, organism-based; design: time < 8 hr, dose 1 mg/kg, route intravenous; conditions: in vivo; how it was run: as §2
[11] = Cmax in Sprague-Dawley rat at 3 mg/kg, po by LC/MS/MS analysis; format: ADME, organism-based; design: dose 3 mg/kg, route oral; conditions: in vivo; how it was run: as §2
[12] = AUC (0 to 8 hrs) in Sprague-Dawley rat at 3 mg/kg, po by LC/MS/MS analysis; format: ADME, organism-based; design: dose 3 mg/kg, time < 8 hr, route oral; conditions: in vivo; how it was run: as §2
[13] = Oral bioavailability in Sprague-Dawley rat at 3 mg/kg by LC/MS/MS analysis; format: ADME, organism-based; conditions: in vivo; how it was run: as §2
[14] = system: Homo sapiens; test: Toxicity in human assessed as diarrhea at 150 mg, po as single oral dose; format: organism-based; conditions: in vivo
[15] = system: Homo sapiens; test: Toxicity in human assessed as nausea at 150 mg, po as single oral dose; format: organism-based; conditions: in vivo
[16] = Drug metabolism in rat hepatocytes assessed as [3H]-(2S,3S,4S,5R,6S)-3,4,5-trihydroxy-6-(3-(4-(6-(5-(4-methoxyphenyl)-1,3,4-oxadiazol-2-yl)-1H-benzo[d]imidazol-2-yl)-3,5-dimethylphenyl)-2,2-dimethylpropanoyloxy)tetrahydro-2H-pyran-2-carboxylic acid formation at 12.5 uM after 18 hrs; format: ADME, cell-based, Hepatocyte
How it was run: (§3)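 [3H]-labelled compound (12.5 µM) was incubated for 18 h with rat, dog, monkey or human hepatocytes, and metabolites were profiled.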

[17] = Drug metabolism in dog hepatocytes assessed as [3H]-(2S,3S,4S,5R,6S)-3,4,5-trihydroxy-6-(3-(4-(6-(5-(4-methoxyphenyl)-1,3,4-oxadiazol-2-yl)-1H-benzo[d]imidazol-2-yl)-3,5-dimethylphenyl)-2,2-dimethylpropanoyloxy)tetrahydro-2H-pyran-2-carboxylic acid formation at 12.5 uM after 18 hrs; format: ADME, cell-based, Canis lupus familiaris, Hepatocyte; how it was run: as §3
[18] = Drug metabolism in human hepatocytes assessed as [3H]-(2S,3S,4S,5R,6S)-3,4,5-trihydroxy-6-(3-(4-(6-(5-(4-methoxyphenyl)-1,3,4-oxadiazol-2-yl)-1H-benzo[d]imidazol-2-yl)-3,5-dimethylphenyl)-2,2-dimethylpropanoyloxy)tetrahydro-2H-pyran-2-carboxylic acid formation at 12.5 uM after 18 hrs; format: ADME, cell-based, Hepatocyte; how it was run: as §3
[19] = Drug metabolism in dog hepatocytes assessed as [3H]-3-(3,5-dimethyl-4-(6-(5-phenyl-1,3,4-oxadiazol-2-yl)-1H-benzo[d]imidazol-2-yl)phenyl)-2,2-dimethylpropanoic acid formation at 12.5 uM after 18 hrs; format: ADME, cell-based, Canis lupus familiaris, Hepatocyte; how it was run: as §3
[20] = Drug metabolism in monkey hepatocytes assessed as [3H]-3-(3,5-dimethyl-4-(6-(5-phenyl-1,3,4-oxadiazol-2-yl)-1H-benzo[d]imidazol-2-yl)phenyl)-2,2-dimethylpropanoic acid formation at 12.5 uM after 18 hrs; format: ADME, cell-based, Macaca mulatta, Hepatocyte; conditions: rhesus monkey; how it was run: as §3
[21] = Drug metabolism in human hepatocytes assessed as [3H]-3-(3,5-dimethyl-4-(6-(5-phenyl-1,3,4-oxadiazol-2-yl)-1H-benzo[d]imidazol-2-yl)phenyl)-2,2-dimethylpropanoic acid formation at 12.5 uM after 18 hrs; format: ADME, cell-based, Hepatocyte; how it was run: as §3
[22] = molecular target: T2, Diacylglycerol O-acyltransferase 2 (Homo sapiens, UniProt Q96PD7); test: Inhibition of DGAT2 (unknown origin)
T2 sequence (Q96PD7 whole entry): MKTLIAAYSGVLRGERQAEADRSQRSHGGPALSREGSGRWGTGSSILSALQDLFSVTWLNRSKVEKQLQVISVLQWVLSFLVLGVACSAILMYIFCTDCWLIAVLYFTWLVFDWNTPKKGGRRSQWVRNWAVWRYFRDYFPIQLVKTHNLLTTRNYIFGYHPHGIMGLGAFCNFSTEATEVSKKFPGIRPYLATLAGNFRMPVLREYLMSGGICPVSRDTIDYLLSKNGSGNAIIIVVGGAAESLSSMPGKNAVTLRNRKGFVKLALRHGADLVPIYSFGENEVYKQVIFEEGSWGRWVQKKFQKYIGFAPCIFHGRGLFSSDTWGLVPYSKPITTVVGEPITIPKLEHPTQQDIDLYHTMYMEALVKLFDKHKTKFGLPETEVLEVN

Work on `COc1ccc(-c2nnc(-c3ccc4nc(-c5c(C)cc(CC(C)(C)C(=O)O)cc5C)[nH]c4c3)o2)cc1` yielded a pIC50 [1] of 6.82, a Papp A→B [2] of 4.2 ×10⁻⁶ cm/s and a Papp B→A [3] of 10 ×10⁻⁶ cm/s. For the same compound, the efflux ratio [4] was 2.4, the Activity [5] was “Non-Toxic” and the Activity [6] was “Non-Toxic”. The Activity [7] was “Non-Toxic”, the clearance [8] was 9.5 mL/min/kg and the half-life [9] was 1.9 h. For the same compound, the AUC(0-t) at 8 h [10] was 3.86 µM·h, the Cmax [11] was 3.55 µM and the AUC(0-t) at 8 h [12] was 10.4 µM·h. The bioavailability [13] was 90%, the Activity [14] was “Toxic” and the Activity [15] was “Toxic”. The Drug metabolism [16] was “Metabolite_Detected”, the Drug metabolism [17] was “Metabolite_Detected” and the Drug metabolism [18] was “Metabolite_Detected”. The Drug metabolism [19] was “Metabolite_Detected”, the Drug metabolism [20] was “Metabolite_Detected” and the Drug metabolism [21] was “Metabolite_Detected”. For the same compound, the pIC50 [22] was under 5.00.
